One experiment has as its system NCI-H226. Description: Antitumor activity against human NCI-H226 cells after 48 hrs by MTT assay. Format: functional, cell-based. As to conditions: NCI-H226, 48 h. Summed up: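 Cells grown at 37 °C in humidified 5% CO2, seeded at 1×10^4 cells/well, and allowed to attach for 24 h. They were then exposed to a range of concentrations for 48 h, washed with PBS, and given 1 mg/ml MTT for 2 h. Formazan was dissolved in DMSO and read at 570 nm.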

For a further experiment, the system named is ACHN. Description: Antitumor activity against human ACHN cells after 48 hrs by MTT assay. Format: functional, cell-based.

The IC50 is the concentration that inhibits the measured activity by half. For `OCc1ccc(-c2nn(Cc3ccccc3)c3ccccc23)o1`, the IC50 in the experiment with NCI-H226 turned out to be 25 µM; in the experiment with ACHN it was 0.3 µM.

(Values after ChEMBL document CHEMBL1157034, “Synthesis of 1-benzyl-3-(5-hydroxymethyl-2-furyl)selenolo[3,2-c]pyrazole derivatives as new anticancer agents” (Eur J Med Chem, 2010).)
